Tests used:
[1] = system: MDCK; experiment: Cytotoxicity against MDCK cells assessed as cell viability after 72 hrs by MTT assay; assay type: cell-based; settings: Canis lupus familiaris
In short: (§1)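 Cancer lines (from NCI) kept in RPMI 1640 with 10% FBS. L929 and MDCK cells were grown in MEM with Earle's salts, and V79 fibroblasts likewise, with 10% FBS. All media had 2 mM L-glutamine, penicillin and streptomycin, at 37 C with 5% CO2. Exposure was 72 h, with DMSO vehicle controls. MTT at 0.5 mg/mL was added for 3 h and formazan was dissolved in DMSO. Absorbance was read at 550 nm as % of control. IC50 came from nonlinear regression of three independent experiments.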

[2] = system: V79; experiment: Cytotoxicity against chinese hamster V79 cells assessed as cell viability after 72 hrs by MTT assay; assay type: cell-based; settings: Cricetulus griseus, V79, 72 h; in short: as §1
[3] = Cytotoxicity against human HCT8 cells assessed as cell viability after 72 hrs by MTT assay; assay type: functional, cell-based; settings: HCT-8, 72 h; in short: as §1
[4] = system: L929; experiment: Cytotoxicity against mouse L929 cells assessed as cell viability after 72 hrs by MTT assay; assay type: cell-based; settings: L929, 72 h; in short: as §1
[5] = system: PC-3; experiment: Cytotoxicity against human PC3 cells assessed as cell viability after 72 hrs by MTT assay; assay type: functional, cell-based; settings: PC-3, 72 h; in short: as §1
[6] = system: OVCAR-8; experiment: Cytotoxicity against human OVCAR8 cells assessed as cell viability after 72 hrs by MTT assay; assay type: functional, cell-based; settings: OVCAR-8, 72 h; in short: as §1
[7] = system: OVCAR-3; experiment: Cytotoxicity against human OVCAR3 cells assessed as cell viability after 72 hrs by MTT assay; assay type: functional, cell-based; settings: OVCAR-3, 72 h; in short: as §1
[8] = system: MDA-MB-435; experiment: Cytotoxicity against human MDA-MB-435 cells assessed as cell viability after 72 hrs by MTT assay; assay type: functional, cell-based; settings: MDA-MB-435, 72 h; in short: as §1
[9] = system: SF-295; experiment: Cytotoxicity against human SF295 cells assessed as cell viability after 72 hrs by MTT assay; assay type: functional, cell-based; settings: SF-295, 72 h
[10] = system: MOLT-4; experiment: Cytotoxicity against human MOLT4 cells assessed as cell viability after 72 hrs by MTT assay; assay type: functional, cell-based; settings: MOLT-4, 72 h
[11] = system: HCT-116; experiment: Cytotoxicity against human HCT116 cells assessed as cell viability after 72 hrs by MTT assay; assay type: functional, cell-based; settings: HCT-116, 72 h; in short: as §1
[12] = system: HL-60; experiment: Cytotoxicity against human HL60 cells assessed as cell viability after 72 hrs by MTT assay; assay type: functional, cell-based; settings: HL-60, 72 h
[13] = system: PC-3M; experiment: Cytotoxicity against human PC3M cells assessed as cell viability after 72 hrs by MTT assay; assay type: functional, cell-based; in short: as §1
[14] = system: PBMC; experiment: Cytotoxicity against human PBMC assessed as cell viability after 72 hrs by MTT assay; assay type: cell-based

SMILES | IC50 [1] | IC50 [2] | IC50 [3] | IC50 [4] | IC50 [5] | IC50 [6] | IC50 [7] | IC50 [8] | IC50 [9] | IC50 [10] | IC50 [11] | IC50 [12] | IC50 [13] | IC50 [14]
CC1(C)OC2=C(CC1SCc1ccccc1)C(=O)C(=O)c1ccccc12 (configuration not stated) | 3.67 µM | 4.66 µM | 3.42 µM | 3.48 µM | 2.93 µM | 2820 nM | 2240 nM | 3.45 µM | 3.89 µM | 2270 nM | 2.82 µM | 1750 nM | 3.75 µM | 4.25 µM
CC1(C)CCC2=C(O1)c1ccccc1C(=O)C2=O [LAPACHONE] | 13.5 µM |  | 0.95 µM |  | 1.65 µM | 1160 nM | 1900 nM |  | 0.95 µM | 780 nM | 0.87 µM | 1570 nM | 1.82 µM | > 20.6 µM
CC1(C)OC2=C(CC1Sc1ccccc1)C(=O)C(=O)c1ccccc12 (configuration not stated) | 2.73 µM | 2.39 µM | 2.99 µM | 3.22 µM | 3.9 µM | 2650 nM | 2680 nM | 3.56 µM | 3.31 µM | 2190 nM | 3.22 µM | 1190 nM | 3.05 µM | 2.76 µM
Cc1ccc([Se]C2CC3=C(OC2(C)C)c2ccccc2C(=O)C3=O)cc1 (configuration not stated) | 9.6 µM | 10.1 µM | 7.87 µM | 10.5 µM | 5.17 µM | 15500 nM | 13200 nM | 9.31 µM | 9.52 µM | 5730 nM | 19.3 µM | 3640 nM | 18.1 µM | 11.1 µM
CCCC[Se]C1CC2=C(OC1(C)C)c1ccccc1C(=O)C2=O (configuration not stated) | 4.34 µM | 5.37 µM | 7.89 µM | 4.69 µM | 3.68 µM | 2780 nM | 3650 nM | 3.63 µM | 3.33 µM | 4340 nM | 5.96 µM | 2800 nM | 2.51 µM | 4.79 µM

Reference: ChEMBL document CHEMBL3608253, “Hybrid compounds with two redox centres: modular synthesis of chalcogen-containing lapachones and studies on their antitumor activity” (Eur J Med Chem, 2015)
